Laboratory results as given in publication PMC3319156 (Journal of Medicinal Chemistry, 2011).
Values belong to the compound of their own block, whether it stands above or below them.

Assays:
[1] = tested on: cultured melanoma, breast, prostate, and pancreatic tumor cell lines; conditions: cited from earlier work
Tyr705 of Stat3 = Tyr705 of Stat3 (Homo sapiens, UniProt P40763); assay: Inhibition of constitutive Stat3 Tyr705 phosphorylation in MDA-MB-468 cells; format: cell-based; conditions: for concentration at which pStat3 was completely inhibited / concentration with noticeable inhibition of pStat3: MDA-MB-468, 2 h treatment, western blot; for time at which pStat3 formation was completely inhibited / time for which complete inhibition of pStat3 was sustained: MDA-MB-468, single dose of 5 µM; for effect on pStat3 band at 25 µM: MDA-MB-468, 25 µM
Method in brief: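 MDA-MB-468 cells (4 × 10^5/well) were grown overnight in DMEM with 10% FCS. Prodrug was given from a 10 mM DMSO stock prepared fresh, for 2 h, or over a time course. After ice-cold PBS washes, cells were lysed (Hepes pH 7.4, Triton X-100, NaF, vanadate, protease inhibitors). 12 µg protein went on 8% SDS-PAGE/PVDF with 5% BSA block. Blots were probed for pStat3 Y705 by ECL, stripped at 50°C, and reprobed for total Stat3.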

[2] = tested on: Tyr861 of the focal adhesion kinase (FAK); assay: Constitutive FAK Tyr861 phosphorylation in MDA-MB-468 cells; format: cell-based; conditions: MDA-MB-468, 2 h treatment
Method in brief: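 Constitutive signal, no stimulus: MDA-MB-468 cells were plated overnight in DMEM/10% FCS and given test compound from a 10 mM DMSO stock for 2 h. Cells were lysed in Hepes pH 7.4 detergent buffer with phosphatase and protease inhibitors. Protein was separated by SDS-PAGE, blotted to PVDF, blocked with 5% BSA, and probed for pTyr861 FAK and total FAK.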

H528 = assay: Growth inhibition of H528 NSCLC cells; format: cell-based; conditions: H528, 5–10 µM, data not shown
Tyr701 of Stat1 = target: T1, Tyr701 of Stat1 (Homo sapiens, UniProt P42224); assay: IFNγ-stimulated Stat1 Tyr701 phosphorylation in MDA-MB-468 cells; format: cell-based; conditions: MDA-MB-468, 1.5 h then 30 min IFNγ
T1 sequence (P42224 1-750): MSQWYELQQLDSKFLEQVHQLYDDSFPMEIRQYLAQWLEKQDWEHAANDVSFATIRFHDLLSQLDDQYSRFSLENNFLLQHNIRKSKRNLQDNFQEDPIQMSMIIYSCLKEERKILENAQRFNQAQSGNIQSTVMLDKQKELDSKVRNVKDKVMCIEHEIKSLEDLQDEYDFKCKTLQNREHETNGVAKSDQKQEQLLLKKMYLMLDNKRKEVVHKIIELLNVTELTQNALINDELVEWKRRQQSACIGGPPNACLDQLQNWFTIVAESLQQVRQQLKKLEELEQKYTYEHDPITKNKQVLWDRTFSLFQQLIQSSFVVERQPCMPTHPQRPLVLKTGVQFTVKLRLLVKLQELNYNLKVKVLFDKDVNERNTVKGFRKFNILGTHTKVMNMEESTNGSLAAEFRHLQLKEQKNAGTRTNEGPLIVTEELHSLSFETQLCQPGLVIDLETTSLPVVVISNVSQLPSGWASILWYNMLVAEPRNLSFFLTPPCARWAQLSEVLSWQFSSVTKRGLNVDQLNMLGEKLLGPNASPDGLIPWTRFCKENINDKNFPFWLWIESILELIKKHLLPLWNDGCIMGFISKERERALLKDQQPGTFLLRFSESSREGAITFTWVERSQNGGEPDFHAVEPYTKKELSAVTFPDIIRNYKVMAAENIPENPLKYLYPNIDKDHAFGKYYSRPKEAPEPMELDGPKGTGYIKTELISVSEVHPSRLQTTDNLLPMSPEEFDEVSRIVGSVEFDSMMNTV
Method in brief: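 MDA-MB-468 cells were prepared as for the Stat3 assay (plated overnight in DMEM/10% FCS) and exposed to increasing test compound concentrations for 1.5 h. Interferon γ was then added at 25 ng/mL for 30 min. Lysates were run on PAGE, blotted to PVDF, and probed for pTyr701 Stat1 and total Stat1 with chemiluminescent detection.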

Ser473 of Akt = assay: Akt Ser473 phosphorylation in MDA-MB-468 cells; format: cell-based; conditions: MDA-MB-468, 5 µM, 1.5 h then EGF 30 min
Stat3 [3] = target: T2, Stat3 (Homo sapiens, UniProt P40763); assay: EGF-stimulated Stat3 phosphorylation in MDA-MB-468 cells; format: cell-based; conditions: MDA-MB-468, 5 µM, 1.5 h then EGF 30 min
Tyr694 of Stat5 = assay: Stat5 Tyr694 phosphorylation in MDA-MB-468 cells; format: cell-based; conditions: MDA-MB-468, 5 µM, 1.5 h then EGF 30 min
Stat3 [4] = target: T2, Stat3; assay: Inhibition of constitutive Stat3 phosphorylation in BT20 breast tumor cells; format: cell-based; conditions: screen
MDA-MB-468 cells = assay: Cytotoxicity to MDA-MB-468 cells, MTT assay; format: cell-based; conditions: MDA-MB-468, treated daily for three days
Method in brief: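 MDA-MB-468 cells in DMEM with 10% FBS were plated at 1500 cells/well in triplicate, and the medium was changed the next day. Prodrug was dissolved fresh in ethanol to a 10 mM stock, diluted, and added. Further doses went into the same medium at 24 and 48 h, with final ethanol below 1%. Viability was read by MTT.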

Tyr861 of FAK = conditions: tumor cells; cited from earlier work

T2 sequence (P40763 whole entry): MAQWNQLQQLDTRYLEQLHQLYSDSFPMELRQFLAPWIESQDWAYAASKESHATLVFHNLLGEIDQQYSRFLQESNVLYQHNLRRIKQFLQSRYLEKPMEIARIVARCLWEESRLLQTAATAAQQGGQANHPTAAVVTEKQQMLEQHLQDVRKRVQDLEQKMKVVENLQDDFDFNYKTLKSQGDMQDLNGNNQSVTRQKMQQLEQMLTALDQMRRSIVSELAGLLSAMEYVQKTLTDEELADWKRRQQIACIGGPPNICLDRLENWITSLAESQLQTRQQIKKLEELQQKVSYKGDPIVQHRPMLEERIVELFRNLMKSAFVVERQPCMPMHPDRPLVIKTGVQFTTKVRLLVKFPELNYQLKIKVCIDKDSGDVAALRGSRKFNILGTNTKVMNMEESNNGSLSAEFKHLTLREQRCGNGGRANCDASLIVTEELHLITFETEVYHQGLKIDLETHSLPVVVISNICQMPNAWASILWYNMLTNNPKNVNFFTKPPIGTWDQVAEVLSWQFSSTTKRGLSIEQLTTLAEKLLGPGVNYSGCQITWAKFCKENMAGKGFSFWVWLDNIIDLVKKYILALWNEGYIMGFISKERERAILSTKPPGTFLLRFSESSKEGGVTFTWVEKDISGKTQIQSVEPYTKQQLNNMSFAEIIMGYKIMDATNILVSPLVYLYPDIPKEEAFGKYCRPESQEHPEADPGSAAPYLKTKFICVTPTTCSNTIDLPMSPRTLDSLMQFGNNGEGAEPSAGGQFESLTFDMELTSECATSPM
Sequence of Tyr705 of Stat3 (P40763 whole entry): as above

SMILES: Cc1cc(Nc2nc(N[C@@H](C)c3ncc(F)cn3)ncc2Cl)n[nH]1 [AZD1480]
cytotoxicity at concentrations that completely eliminated Tyr705 phosphorylation [1]: not cytotoxic

SMILES: CC(C)(C)c1nc2c3cc[nH]c(=O)c3c3cc(F)ccc3c2[nH]1 [P6]
cytotoxicity at concentrations that completely eliminated Tyr705 phosphorylation [1]: not cytotoxic

SMILES: C/C(=C\C(=O)N[C@H]1CCc2cccc3c2N(C1=O)[C@H](C(=O)N[C@@H](CCC(N)=O)C(=O)NCc1ccccc1)C3)c1ccc(C(F)(F)P(=O)(OCOC(=O)C(C)(C)C)OCOC(=O)C(C)(C)C)cc1 [compound 32]
effect on level of pStat3 (Tyr705 of Stat3; MDA-MB-468, 2 h, increasing concentrations): reduced the level of pStat3 in a dose-dependent manner

SMILES: CCCC[C@H](NC(=O)/C=C(\C)c1ccc(C(F)(F)P(=O)(OCOC(=O)C(C)(C)C)OCOC(=O)C(C)(C)C)cc1)C(=O)N1C[C@@H]2C[C@@H]2[C@@H]1C(=O)N[C@H](C)CCC(N)=O [compound 38]
effect on pStat3 band at 25 µM (Tyr705 of Stat3): only partially reduced

SMILES: CCOP(=O)(OCC)C(F)(F)c1ccc(/C(C)=C/C(=O)N[C@H]2CCc3cccc4c3N(C2=O)[C@H](C(=O)N[C@H](C)CCC(N)=O)C4)cc1 [compound 40]
effect on pStat3 band at 25 µM (Tyr705 of Stat3): no effect on Stat3 phosphorylation

SMILES: Cc1nc(Nc2ncc(C(=O)Nc3c(C)cccc3Cl)s2)cc(N2CCN(CCO)CC2)n1 [dasatinib]
levels of Tyr861 phosphorylation on treatment (Tyr861 of FAK): decrease

Second part, led by results:

concentration at which pStat3 was completely inhibited (Tyr705 of Stat3): 0.5 µM
concentration with noticeable inhibition of pStat3 (Tyr705 of Stat3): 0.1 µM
SMILES: C[C@H](CCC(N)=O)NC(=O)[C@@H]1Cc2cccc3c2N1C(=O)[C@@H](NC(=O)/C=C/c1ccc(C(F)(F)P(=O)(OCOC(=O)C(C)(C)C)OCOC(=O)C(C)(C)C)cc1)CC3 [compound 33]

concentration at which pStat3 was completely inhibited (Tyr705 of Stat3): 0.5 µM
time at which pStat3 formation was completely inhibited (Tyr705 of Stat3): 30 min
time for which complete inhibition of pStat3 was sustained (Tyr705 of Stat3): 4 h
concentration of complete inhibition of Stat1 phosphorylation (Tyr701 of Stat1): 5 µM
increase in Stat3 phosphorylation induced by EGF (Stat3 [3]): completely inhibited
ability to inhibit constitutive phosphorylation of Stat3 (Stat3 [4]): considerable potency
SMILES: CCCC[C@H](NC(=O)/C=C(\C)c1ccc(C(F)(F)P(=O)(OCOC(=O)C(C)(C)C)OCOC(=O)C(C)(C)C)cc1)C(=O)N1C[C@H]2C[C@H]2[C@H]1C(=O)N[C@@H](CCC(N)=O)C(C)OCc1ccccc1 (stereo partly drawn) [compound 35]
FAK Tyr861 phosphorylation [2]: no reduction of Tyr861 phosphorylation
inhibition (H528): < 20%
Akt Ser473 phosphorylation (Ser473 of Akt): do not inhibit Akt phosphorylation
Stat5 phosphorylation (Tyr694 of Stat5): not inhibited
survival curves with daily dosing compared with single dose (MDA-MB-468 cells): little change in the survival curves

effect on pStat3 band at 25 µM (Tyr705 of Stat3): only partially reduced
concentration with noticeable inhibition of pStat3 (Tyr705 of Stat3): ≥ 25 µM
fold less potent at inhibiting Stat3 phosphorylation (Tyr705 of Stat3; relative to 35): 20–25 fold
SMILES: CCCC[C@H](NC(=O)/C=C(\C)c1ccc(C(F)(F)P(=O)(OCOC(=O)C(C)(C)C)OCOC(=O)C(C)(C)C)cc1)C(=O)N1C[C@@H]2C[C@@H]2[C@@H]1C(=O)N[C@@H](CCC(N)=O)C(C)OCc1ccccc1 (stereo partly drawn) [compound 36]

concentration at which pStat3 was completely inhibited (Tyr705 of Stat3): 0.5 µM
time at which pStat3 formation was completely inhibited (Tyr705 of Stat3): 30 min
time for which complete inhibition of pStat3 was sustained (Tyr705 of Stat3): 4 h
concentration of complete inhibition of Stat1 phosphorylation (Tyr701 of Stat1): 5 µM
increase in Stat3 phosphorylation induced by EGF (Stat3 [3]): completely inhibited
ability to inhibit constitutive phosphorylation of Stat3 (Stat3 [4]): considerable potency
SMILES: CCCC[C@H](NC(=O)/C=C(\C)c1ccc(C(F)(F)P(=O)(OCOC(=O)C(C)(C)C)OCOC(=O)C(C)(C)C)cc1)C(=O)N1C[C@H]2C[C@H]2[C@H]1C(=O)N[C@H](C)CCC(N)=O [compound 37]
FAK Tyr861 phosphorylation [2]: no reduction of Tyr861 phosphorylation
Akt Ser473 phosphorylation (Ser473 of Akt): do not inhibit Akt phosphorylation
Stat5 phosphorylation (Tyr694 of Stat5): not inhibited

concentration at which pStat3 was completely inhibited (Tyr705 of Stat3): 5 µM
inhibition of the phosphorylation of Stat3 up to 1 µM (Tyr705 of Stat3; MDA-MB-468, up to 1 µM, 2 h): little inhibition
SMILES: CCCC[C@H](NC(=O)/C=C(\C)c1ccc(C(F)(F)P(=O)(OCOC(=O)C(C)(C)C)OCOC(=O)C(C)(C)C)cc1)C(=O)N1CC2CC2C1C(=O)NCCNC(N)=O (stereo partly drawn) [compound 39]
